ChEMBL document CHEMBL3259723, “Membrane active vancomycin analogues: a strategy to combat bacterial resistance” (J Med Chem, 2014)
Activity calls are given as the source filed them. The calls are words filed in the database; no cut-off is given here.

Assays:
[1] = test system: Staphylococcus aureus; test: Bactericidal activity against methicillin-resistant Staphylococcus aureus ATCC 33591 assessed as log10 reduction of bacterial count at 6 times MIC measured over 24 hrs; assay type: functional
How it was run: (§1)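 MRSA in yeast-dextrose broth, starting inoculum 1.6 × 10^8 CFU/mL. […] Samples taken at 0, 1, 2, 3, 6 and 24 h, diluted 10-fold serially in saline and plated on yeast-dextrose agar. Colonies counted after 24 h at 37 °C; log10 CFU/mL reported.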

[2] = test system: Enterococcus faecium; test: Antibacterial activity against vancomycin-sensitive Enterococcus faecium ATCC 19634 assessed as growth inhibition by broth microdilution method; assay type: functional
How it was run: (§2)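 Broth microdilution per CLSI; compounds serially diluted in autoclaved water. Bacteria grown 6 h in suitable media, diluted to 10⁵ CFU/mL; compound added to bacterial suspension, incubated at 37 °C, OD600 read. Triplicate wells, experiment done at least twice; mean OD versus concentration sigmoidally fitted, MIC taken where OD equals no-bacteria control.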

[3] = test system: Enterococcus faecium; test: Antibacterial activity against vancomycin-resistant VanA phenotype of Enterococcus faecium ATCC 51559 assessed as induction of cytoplasmic membrane permeabilization at 10 uM measured for 10 mins by propidium iodide uptake assay; assay type: functional, organism-based
How it was run: (§3)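 Mid-log (6 h) cells harvested at 4 °C, washed and resuspended in PBS pH 7.2. Compound added to cells with 10 μM propidium iodide. Fluorescence (ex 535/em 617 nm) monitored 10 min at RT; the rise in PI fluorescence taken as inner membrane permeabilization.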

[4] = test system: Staphylococcus aureus; test: Antibacterial activity against methicillin-resistant Staphylococcus aureus ATCC 33591 assessed as growth inhibition by broth microdilution method; assay type: functional
How it was run: (§4)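 Broth microdilution per CLSI; compounds serially diluted in sterile water, added to bacteria at 10^5 CFU/mL (diluted from 6 h cultures). Incubated at 37 °C, OD600 read. Triplicate wells, experiment done at least twice. Mean OD plotted against concentration and fitted sigmoidally; MIC taken where OD matches the no-bacteria control.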

[5] = test system: Staphylococcus aureus; test: Antibacterial activity against methicillin-resistant Staphylococcus aureus ATCC 33591 assessed as induction of cytoplasmic membrane permeabilization measured within 5 mins by propidium iodide uptake assay; assay type: functional, organism-based; how it was run: as §3
[6] = test system: Staphylococcus aureus; test: Antibacterial activity against methicillin-sensitive Staphylococcus aureus MTCC 737 assessed as growth inhibition by broth microdilution method; assay type: functional; how it was run: as §2
[7] = test system: Enterococcus faecium; test: Antibacterial activity against vancomycin-resistant VanA phenotype of Enterococcus faecium ATCC 51559 assessed as induction of membrane depolarization measured at < 3 mins by DiSC3(5) dye-based spectrofluorometric analysis; assay type: functional, organism-based
How it was run: (§5)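 Membrane potential assay with DiSC3(5): dye added to cells until maximal uptake, seen as a fluorescence minimum (about 10 min). Compounds then added and depolarization followed as the fluorescence increase over a further 10 min.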

[8] = test system: Enterococcus faecium; test: Antibacterial activity against vancomycin-resistant VanA phenotype of Enterococcus faecium ATCC 51559 assessed as leakage of intracellular potassium ion at 10 uM measured for 10 mins by PBFI-AM dye-based spectrofluorometric analysis; assay type: functional, organism-based
How it was run: (§6)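 Mid-log (6 h) cells washed twice and resuspended in 10 mM HEPES pH 7.2 with 0.5% glucose. Signal stabilized 60 s at RT, then 1 μM PBFI-AM added and a 2 min baseline recorded before compound.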

[9] = test system: Enterococcus faecium; test: Potency index, ratio of dalbavancin MIC90 to compound MIC for vancomycin-resistant VanA phenotype of Enterococcus faecium ATCC 51559; assay type: functional
[10] = test system: HeLa; test: Cytotoxicity against human HeLa cells assessed as cell survival up to 100 uM after 24 hrs by MTT assay; assay type: cell-based
How it was run: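 HeLa cells grown in DMEM with 10% FBS to 70–80% confluency, then exposed to serially diluted compounds for 24 h at 37 °C, 5% CO2. MTT (5 mg/mL solution) added for 3 h, formazan dissolved in DMSO, A570 read. Survival calculated relative to untreated and 10% Triton X-100 controls.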

[11] = test system: Staphylococcus aureus; test: Bactericidal activity against methicillin-resistant Staphylococcus aureus ATCC 33591 assessed as log10 reduction of bacterial count at MIC measured over 24 hrs; assay type: functional; how it was run: as §1
[12] = Hemolytic activity in human RBC up to 100 uM after 1 hr; assay type: ADME, cell-based; settings: erythrocyte
How it was run: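 Incubated 1 h at 37 °C, then centrifuged and supernatant A540 read. % hemolysis calculated against no-compound wells and 1 vol% Triton X-100 wells taken as 100% lysis.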

[13] = test system: Staphylococcus aureus; test: Antibacterial activity against vancomycin-intermediate-resistant Staphylococcus aureus assessed as growth inhibition by broth microdilution method; assay type: functional; how it was run: as §4
[14] = test system: Staphylococcus aureus; test: Antibacterial activity against methicillin-resistant Staphylococcus aureus ATCC 33591 assessed as induction of membrane depolarization measured at < 3 mins by DiSC3(5) dye-based spectrofluorometric analysis; assay type: functional, organism-based; how it was run: as §5
[15] = test system: Staphylococcus aureus; test: Bactericidal activity against methicillin-resistant Staphylococcus aureus ATCC 33591 infected in 90% human whole blood at 3.6 uM after 3 hrs; assay type: functional, organism-based
How it was run: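 MRSA (30 μL of 10^6 CFU/mL in 0.9% saline) mixed with compound at 3.6 μM and 270 μL fresh human whole blood. Incubated 3 h at 37 °C.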

[16] = test system: Staphylococcus aureus; test: Antibacterial activity against methicillin-resistant Staphylococcus aureus ATCC 33591 assessed as growth inhibition measured after 52 serial passages; assay type: functional, organism-based
How it was run: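 Serial passage: the MIC assay is run against MRSA, then cells from the one-half-MIC well of the previous assay are harvested and inoculated into fresh yeast-dextrose broth for the next MIC assay after 24 h incubation. Repeated for […] passages; MIC plotted against passage number and fold increase in MIC determined.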

[17] = test system: Staphylococcus aureus; test: Antibacterial activity against methicillin-resistant Staphylococcus aureus ATCC 33591 assessed as leakage of intracellular potassium ion at 10 uM measured for 10 mins by PBFI-AM dye-based spectrofluorometric analysis relative to control; assay type: functional; how it was run: as §6
[18] = test system: Enterococcus faecium; test: Antibacterial activity against vancomycin-resistant VanA phenotype of Enterococcus faecium ATCC 51559 assessed as growth inhibition by broth microdilution method; assay type: functional; how it was run: as §4
[19] = Hemolytic activity in human RBC up to 1000 uM after 1 hr; assay type: ADME, cell-based; settings: erythrocyte
How it was run: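 Centrifuged, supernatant A540 read. Controls: no compound and 1 vol % Triton X-100 (100% lysis); % hemolysis = (A − A0)/(Atotal − A0) × 100.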

[20] = test system: Staphylococcus aureus; test: Antibacterial activity against methicillin-resistant Staphylococcus aureus ATCC 33591 infected in CD-1 mouse neutropenic thigh infection model assessed as reduction of bacterial burden in thigh at 12 mg/kg, iv bid administered as 12 hrs interval measured after 24 hrs; assay type: functional, organism-based; parameters: dose 12 mg/kg
How it was run: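 Neutropenic mouse thigh model: about 50 μL MRSA inoculum injected into the thigh. About 1 h later, iv treatment twice at 12 h intervals with saline, vancomycin or compound at 12 mg/kg. At 24 h, thigh homogenate dilutions plated and incubated overnight at 37 °C; titer expressed as log10 CFU/g thigh.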

SMILES | log10cfu [1] | MIC [2] [µM] | Activity [3] | MIC [4] [µM] | Activity [5] | MIC [6] [µM] | Activity [7] | Activity [8] | Ratio [9] | Activity [10] | log10cfu [11] | Activity [12] | MIC [13] [µM] | Activity [14] | Activity [15] | Activity [16] | Activity [17] | MIC [18] [µM] | Activity [19] | Activity [20]
CCCCCCCCCCCCCC[N+](C)(C)CCCNC(=O)[C@H]1NC(=O)[C@H]2NC(=O)[C@H](NC(=O)[C@@H]3NC(=O)[C@H](CC(N)=O)NC(=O)[C@H](NC(=O)[C@@H](CC(C)C)NC)[C@H](O)c4ccc(c(Cl)c4)Oc4cc3cc(c4O[C@@H]3O[C@H](CO)[C@@H](O)[C@H](O)[C@H]3O[C@H]3C[C@](C)(N)[C@H](O)[C@H](C)O3)Oc3ccc(cc3Cl)[C@H]2O)c2ccc(O)c(c2)-c2c(O)cc(O)cc21.O=C([O-])C(F)(F)F | >5 | 0.12 | Active | 0.65 | Dose-dependent effect | 1.25 | Dose-dependent effect | Active | 25 | Non-toxic | >5 | Non-toxic | 0.36 | Dose-dependent effect | Active | Active | Active | 0.7 |  | 
CCCCCCCC[N+](C)(C)CCCNC(=O)[C@H]1NC(=O)[C@H]2NC(=O)[C@H](NC(=O)[C@@H]3NC(=O)[C@H](CC(N)=O)NC(=O)[C@H](NC(=O)[C@@H](CC(C)C)NC)[C@H](O)c4ccc(c(Cl)c4)Oc4cc3cc(c4O[C@@H]3O[C@H](CO)[C@@H](O)[C@H](O)[C@H]3O[C@H]3C[C@](C)(N)[C@H](O)[C@H](C)O3)Oc3ccc(cc3Cl)[C@H]2O)c2ccc(O)c(c2)-c2c(O)cc(O)cc21.O=C([O-])C(F)(F)F | 3 | 0.15 | Active | 0.31 | Dose-dependent effect | 0.31 | Dose-dependent effect | Active |  | Non-toxic | 8 |  | 0.4 | Dose-dependent effect | Active | Active | 43% | 12.5 | Non-toxic | Active
